Measured values taken from the RNAGym collection of RNA variant scans (doi:10.1126/science.aae0568).
Variants at the floor of the assay were thinned out.

B1: tRNA (parent)
chain: GUUCCGUUGGCGUAAUGGUAACGCGUCUCCCUCCUAAGGAGAAGACUGCGGGUUCGAGUCCCGUACGGAACG

Variants of: B1
Experiment: yeast fitness relative to wild type (ratio to wild type); higher = fitter; tRNA-Arg(CCU), competitive growth, 37 C, YPD
How it was run: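 Variants of the tRNA-Arg(CCU) gene, chemically synthesised with a 3% per-site mutation rate at 69 sites, were placed at the native genomic locus in Saccharomyces cerevisiae. The pooled strains were competed in YPD at 37°C for 24 hours in six parallel replicates. Gene amplicons from the start population and from each end population were read by 100-nucleotide paired-end sequencing. Darwinian fitness relative to wild type came from changes in genotype frequencies; genotypes needed ≥ 100 starting reads, and estimates < 0.5 were set to 0.5.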

| Variant | yeast fitness |
| --- | --- |
| GUUCCGUUGGUGUAAUGGCAACGCGUCUCCCUCCUAAGGAGAAGACUGCGGGUUCGAGUCCCGUACGGAACG | 0.941 |
| GUUCCGUUGGUGUAAUGGUAACGCGUCUCCCUCCUAAGGAGAAGACUGCGGGUACGAGUCCUGUACGGAACG | ≤ 0.5 |
| GUUCCGUUGGUGUAAUGGGAACGCGUUUCCCUCCUAAGGAGAAGACCGCGGGUUCGAGUCCCGUACGGAUCG | ≤ 0.5 |
| GUUCCGUUGGUGUAAUGGUAACGCGUCUCCCUCCUAAGGAGAAGACUGCGGGUUCGAGUCCCGCGCGGAACG | 0.667 |
| GUUCCGUUGGUGUAAUGGUAACGCGUCUCCCUCCAAAAGAGAAGACUGCGGGUUCGAGUCACGUACGGAACG | ≤ 0.5 |
| GUUCCGUUGGUGUAAUGGUAACGCGACUCCCUCGUAAGGAGAAGACUGCGGGUUCGAGUCCCGUACGGAACG | 0.607 |
| GUUCCGUUGGUGUAAUGGUAACGCGUCCCCCUCCUAAGGCGAAGACUGCCGGUUCGAGUCCCGUACGGAACG | ≤ 0.5 |
| GUUCCGUUGGUGUAAUGGUAACGCGUCUCCCUCCAAAGGAGAAGACUCCGGGUUCGAGUCUCGUACGGAACG | ≤ 0.5 |
| GUUCCGUUGGUGUAAUGGCAACACAUCUCCCUCCUAAGGAGAUGACUGCGGGUUUGAGUCCCGUACGGAACG | ≤ 0.5 |
| GUUCCGUUGGUGUAAUGGAAACGCGUCUCCCUCCUAAGGAGAAGACUGCGGGUUCGAGUCCCGCACGGAACG | 0.664 |
| GUUCCGUUGGUGUAAUGGUAACGCGUCUCCCUCCUAAGGAGAAGACUGCGGGUCCGAGUCCCGUACGGAACG | 0.844 |
| GUUCCGUUGGUGUAAUGGUAACGCGUCUCCCUCCUAAGGAGAAGACUGCGGGUACGAGUCCCGUACGGAACG | 0.733 |
| GUUCCGUUGGUGUAAUGGUAACGCGGCUCCCUCCUAAGGAGAAGACUGCGGGUUCGAGUCCCGUACGGAACG | 0.856 |
| GUUCCGUUGGUGUAAUGGUAACGCGCCUCCCUCCUAAGGAGAAGACUGCGGGUUCGAGUCCCGUACGGAACG | 0.948 |
| GUUCCGUUGGUGUAAUGGUAACGCGACUCCCUCCUAAGGAGAAGACUGCGGGUUCGAGUCCCGUACGGAACG | 0.999 |
| GUUCCGUUGGUGUAAUGGUAACGCGUCUCCCUCCUAAGGAGAAGACCACGGGUUCAAGUCCCGUACGGAACG | ≤ 0.5 |
| GUUCCGUUGGUGUAAUGGUAACGCGUCUCCCUCCCAAGGAAAAGACUGCGGGUUCGAAUCCCGUACGGAACG | ≤ 0.5 |
| GUUCCGUUGGCAUAAUGGUAACGCGUCUCCCUCCUAAGGAGAAGACUGCGGGUUCGAGUCCCGUACGGAACG | 0.999 |
| GUUCCGUUGGUGUAAUGGUAACGCGUCCCCCUCCUAAGGAGAAGACUGCGGGUUCGAGUCCCGUACGGAACG | 0.918 |

| Variant | yeast fitness |
| --- | --- |
| GUUCCGUUGGUGUAAUGGUAACGCGUCUCCCUCCUAAGGAGAAGACUGCGGGUUCGAGACCCGUACAGAACG | 0.542 |
| GUUCCGUUGGUGUAAUGGGAAGGCGUCUCCCUCCUAAGGAGGACACUGCGGGUUUGAGUCCCGUACGGAACG | ≤ 0.5 |
| GUUCCGUUGGUGUAAUGGUAACGCGUCCCCCUCCUAAGGCGAAGACUGCCGGUUCGAGUCCCGUACGGACCG | ≤ 0.5 |
| GUUCCGUUGGUGUAAUGGUAACGCGUCUCCCUCCUAAGGAGAAGACGGCGGGUUCGAGUCCCGUACGGAACG | 0.688 |
| GUUCCGUUGGUGUAAUGGUAACGCGUCUCCCUCCUAAGGAGAAGACCGCGGGUUCGAGUCCCGUACGGAACG | 1.04 |
| GUUCCGUUGGUGUAAUGGAAACGCGUCUCCCUCCUAAGGAGAUGACUGUGGGUUCGAGACCCAUACGGAACG | ≤ 0.5 |
| GUUCCGUUGGUGUAAUGGGAACGCGUUUCCCUCCUAAGGAGAAGACUACGGGUUCGAGUCGCGUACGGAACG | ≤ 0.5 |
| GUUCCGUUGGUGUAAUGGUAACGCGUCUCCCCCCUAAGGUGAAGACUGCGGGUUCGAGUCCCGUACGGAACG | 0.785 |
| GUUCCGUUGGUGUAAUGGUAACGCGGCUCCCUCCUAAGGAGAAGACUGCGGGUUCAAGUCCCGUACGGAACG | ≤ 0.5 |
| GUUCCGUUGGUGUAAUGGUAACGCGUCUCCCUCCCAAGGAGAAGACUGCGGGUUCGAGUCCCGUACGGAACG | 0.7 |
| GUUCCGUUGGUGUAAUGGGAACGCGUCUCCCUCCGAAGGAGAAGACUGCGGGUUCGAGUCCCGUACGGAACG | ≤ 0.5 |
| GUUCCGUUGGUGUAAUGGGAACGCGUCUCCCUUCUAAGGGGAAGACUGCGGGUUCGAGUCCCGUACAGAACG | ≤ 0.5 |
| GUUCCGUUGGUGUAAUGGUAACGCGACUCCCUCCUAAGGAGAUGACUGCGGGUUCGAGUACCGUGCGGAACG | 0.531 |
| GUUCCGUUGGUGUAAUGGUAACGCGUCUCCCUCCCAAGGAGAAGAGUGCGGCUUCGAGUCCCGUACGCAACG | ≤ 0.5 |
| GUUCCGUUGGUGUAAUGGAAACGCGUCUCCCUCCUAAGGAGAAGACUGCGGGUUCGAGUGCCGUACGAAACG | ≤ 0.5 |
| GUUCCGUUGGUGUAAUGGUAACGCGGCCCCCUCCUAAGGAGAAGACUGCGGGUUCAAGUCCCGUACGGAACG | ≤ 0.5 |
| GUUCCGUUGGUGUAAUGGUAACGCGUCGACCUCCUAAGGAGAAGACUGCGGGUUCGAGUCCCGUACGGAACG | ≤ 0.5 |
| GUUCCGUUGGUGUAAUGGAAACGCGUCUCCCUCCUAAGGAGGAGACUGCGGGUUCGAGUCCCGUACGGAACG | 0.56 |
